VIM-2 inhibitor = inhibitors of Pseudomonas aeruginosa VIM-2 metallo-beta-lactamase; purified VIM-2, nitrocefin hydrolysis, epi-absorbance fluorescence; inhibition, % at 5.6 µM; actives 0.89% (n = 290,000);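 active = inhibition above the mean of all tested compounds plus 3 SD, cutoff set per screening run, cut at about 7.5% in these data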;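 note: red hydrolysis product quenches plate fluorescence so inhibitors raise well fluorescence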
IMP-1 inh = inhibitors of Pseudomonas aeruginosa IMP-1 metallo-beta-lactamase. purified IMP-1, nitrocefin hydrolysis, epi-absorbance fluorescence. inhibition, % at 5.6 µM. actives 0.45% (n = 290,000). AID 1556;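 active = inhibition above the mean plus 3 SD of all compounds in the same screening run, cut at about 4.5% in these data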
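System – purified recombinant IMP-1 beta-lactamase · Input – IMP-1 dispensed at 0.2 nM · Timing – 15 min preincubation plus 25 min reaction at 25 °C · Signal – Epi-absorbance fluorescence, 480 nm excitation, 530 nm emission · Measure – percent IMP-1 inhibition derived from blank-referenced optical density · Controls – Enzyme-plus-DMSO low control, enzyme-free DMSO high control · Replication – singlicate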
MEKK2mut PB1 HTS = signal of MEK5 binding to mutant human MEKK2 PB1 domain; bead flow cytometry, Alexa488-MEK5 binding to MEKK2 mutant; percent response, % at 10 µM; actives 0.35% (n = 290,000); in the data active = percent response above about 24%, passing the limit was not always enough
MEKK3 PB1 HTS = MEKK3-MEK5 PB1 interaction, increase or decrease; Q99759; bead-based flow cytometry, Alexa488-MEK5 binding to MEKK3; actives lie on both sides; 0 = blocked by unlabeled MEK5, 100 = vehicle; binding response (% of control), % at 10 µM; actives 1.4% (n = 290,000); AID 1529;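 active = binding response more than 3 SD above or below the average of its plate-row segment, actives on both sides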;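 note: Alexa488 bead fluorescence after subtracting the streptavidin-only scavenger bead signal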
Target sequence (Q99759 whole entry, looked up): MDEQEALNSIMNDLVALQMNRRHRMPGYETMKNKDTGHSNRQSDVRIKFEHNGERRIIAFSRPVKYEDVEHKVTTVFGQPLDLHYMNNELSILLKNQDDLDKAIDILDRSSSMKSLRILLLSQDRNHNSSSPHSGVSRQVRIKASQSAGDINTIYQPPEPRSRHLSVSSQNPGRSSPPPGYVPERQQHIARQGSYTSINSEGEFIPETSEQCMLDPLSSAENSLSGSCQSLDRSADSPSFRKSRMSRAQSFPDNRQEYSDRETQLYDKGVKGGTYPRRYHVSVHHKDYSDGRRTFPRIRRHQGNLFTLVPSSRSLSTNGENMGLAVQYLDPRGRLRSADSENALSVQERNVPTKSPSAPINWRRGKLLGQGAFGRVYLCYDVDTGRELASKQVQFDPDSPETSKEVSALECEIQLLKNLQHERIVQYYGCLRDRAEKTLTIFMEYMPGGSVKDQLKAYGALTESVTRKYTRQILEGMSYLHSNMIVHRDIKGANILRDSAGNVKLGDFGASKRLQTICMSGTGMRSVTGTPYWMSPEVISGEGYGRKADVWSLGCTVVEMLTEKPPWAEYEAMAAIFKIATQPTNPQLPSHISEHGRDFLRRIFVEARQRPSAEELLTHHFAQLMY
MEKK2wt PB1 HTS = raises or lowers MEK5 binding to wildtype human MEKK2 PB1 domain; actives 1.1% (n = 290,000); bead flow cytometry, Alexa488-MEK5 binding to MEKK2 WT; actives lie on both sides; binding response (% of control), % at 10 µM; Q9Y2U5; in the data active = binding response below about 67% or above about 130%
MEKK2wt confirm = raises or lowers MEK5 binding to wildtype human MEKK2, retest. shares compounds with MEKK3 PB1 HTS. actives 2.4% (n = 5,900). bead flow cytometry, Alexa488-MEK5 binding to MEKK2 WT; actives lie on both sides. binding response (% of control), % at 10 µM; in the data active = binding response below about 16% or above about 210%; inactive = in between
MEKK2mut-MEK5 = signal of MEK5 binding to mutant human MEKK2, retest; actives 2% (n = 5,900); shares compounds with MEKK3 PB1 HTS; AID 1893; bead flow cytometry, Alexa488-MEK5 binding to MEKK2 mutant; percent response, % at 10 µM; in the data active = percent response mostly above about 71%, no sharp cut-off; inactive = mostly below about 38%;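 note: higher means compound restores mutant binding toward wildtype level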
MEKK3 confirm = confirmation of inhibitors of MEK5 binding to human MEKK3; shares compounds with MEKK3 PB1 HTS; bead flow cytometry, Alexa488-MEK5 binding to MEKK3; stronger effect = lower value; binding response (% of control), % at 10 µM; actives 1.8% (n = 5,900); AID 1894;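 active = binding response below 72% of control, or above a set upper limit, though filed actives all read lower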
Hits are given with their value; i = inactive; nt = no result given; [ ] = remark or other dose. Compounds with a hit are over-represented: about 3.4% of the library has one in this group of screens.

SMILES	VIM-2 inhibitor	IMP-1 inh	MEKK2mut PB1 HTS	MEKK3 PB1 HTS	MEKK2wt PB1 HTS	MEKK2wt confirm	MEKK2mut-MEK5	MEKK3 confirm
COc1ccccc1C1CC(c2ccccc2)Nc2ncnn21 (configuration not stated)	i	i	i	80[inhibitor]	i	i	i	i
COc1ccc(C2C(C(=O)N3CCCCC3)CC(=O)N2c2ccc(OC)cc2)cc1 (configuration not stated)	i	i	i	127	i	i	i	i
O=S(=O)(NCC(c1cccnc1)N1CCN(Cc2ccccc2)CC1)c1ccc(Cl)cc1 (configuration not stated)	i	i	i	i	i	nt	nt	nt
Cc1nn(C)cc1/C=C(/C#N)C(N)=O	i	i	i	149	i	i	i	i
CC(=Nc1ccccc1)C1=C(O)CCCC1=O	i	i	i	136.0	i	i	i	i
CN(C)CCN(C(=O)c1cccc(N2C(=O)CCC2=O)c1)c1nc2ccc(Br)cc2s1	i	i	i	i	i	nt	nt	nt
COc1ccc(N2CC(C(=O)Nc3nnc(SCc4ccccn4)s3)CC2=O)cc1 (configuration not stated)	i	i	i	133	i	1.0[inhibitor]	i	2.0
CCCCNS(=O)(=O)c1ccc2nc(SCC(=O)Nc3ccccc3Cl)[nH]c2c1	i	i	i	i	i	nt	nt	nt
COc1ccc(NC(=O)CC2SC(=NCC3CCCO3)NC2=O)cc1 (configuration not stated)	i	i	i	i	i	nt	nt	nt
O=C(CN1C(=O)C2CCCCC2C1=O)Nc1nc(-c2ccccn2)cs1 (configuration not stated)	i	i	i	i	i	nt	nt	nt
Cc1nn(Cc2ccccc2Cl)c(C)c1NC(=O)CSc1n[nH]c(C)c1[N+](=O)[O-]	i	i	i	i	i	nt	nt	nt
CNS(=O)(=O)c1ccc2c(c1)NC(=O)C1CCCN21 (configuration not stated)	i	i	i	153.0	i	i	i	i
O=C(O)CCSc1nc2ccc(Br)cc2[nH]1	i	i	i	i	i	nt	nt	nt
O=C(Nc1ccccc1)c1ccc(NCc2cccnc2)c(S(=O)(=O)N2CCOCC2)c1	i	i	i	123.0	i	i	i	i
CC(NC(=O)/C=C/c1cnc2ccccc2n1)C12CC3CC(CC(C3)C1)C2 (configuration not stated)	i	i	i	134	i	i	i	i
Cc1cccc(NS(=O)(=O)c2cc3c4c(c2)C(C)C(=O)N4CCC3)c1 (configuration not stated)	i	i	i	i	i	nt	nt	nt
CC(C)(CN1CCN(c2ccccc2)CC1)NS(=O)(=O)c1ccccc1	i	i	i	i	i	nt	nt	nt
S=c1[nH]nc(-c2ccc(Cl)cc2)n1-c1cccnc1	i	i	i	i	i	nt	nt	nt
COc1ccc(NC2CCCN(C(=O)c3ccc(OC)o3)C2)cc1 (configuration not stated)	i	i	i	i	i	nt	nt	nt
OCCSc1ncnc2c1oc1ccccc12	i	i	i	i	i	nt	nt	nt
Nc1ccc(C(=O)O)c(O)c1	i	i	i	i	i	nt	nt	nt
CCC1(C)Cc2c(C#N)c(N)sc(=S)c2CO1 (configuration not stated)	i	i	i	i	60[inhibitor]	i	i	i
COC(=O)CN1C(=O)N/C(=C/c2ccccc2OC)C1=O	i	i	i	131	i	i	i	i
CN(C)CCCNc1ncnc2oc(-c3ccccc3)c(-c3ccccc3)c12	i	i	i	i	134.0	i	i	i
CSc1ccccc1NC(=O)CN(c1cccc(C)c1)S(C)(=O)=O	i	i	i	67.0[inhibitor]	i	i	i	i
CCN(CC)CCN(C(=O)CCOc1ccccc1)c1nc2ccc(F)cc2s1	i	i	i	i	i	nt	nt	nt
CCCCNC(=S)NNC(=O)c1ccncc1	i	i	i	35[inhibitor]	i	i	i	i
COc1ccc(OC)c(Cc2nnc(CCC(=O)N3CCC(N4CCCCC4)CC3)o2)c1	i	i	i	i	i	nt	nt	nt
COc1cccc(Nc2nc(CC(C)=O)ns2)c1	i	i	i	i	i	nt	nt	nt
